Measurements from ChEMBL document CHEMBL1159074, “Inhibitory effect of novel tetrahydropyrimidine-2(1H)-thiones on melanogenesis” (Bioorg Med Chem, 2010).
Active and inactive are the calls of the source. No cut-off for these calls is given here.

What was measured:
[1] = system: B16; experiment: Inhibition of alpha-MSH-induced melanin production in mouse B16 cells at 10 uM after 72 hrs; format: functional; details: B16, 72 h
In short: (§1)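 B16 melanoma cells (ATCC CRL6323) were seeded at 2.5 × 10³ per well and kept at 37 °C under 5% CO₂. They were stimulated with α-MSH for 72 h with compound present. Melanin released into the medium was read by absorbance at 405 nm against a synthetic melanin standard. % inhibition at 10 µM and IC₅₀ are means of 3–5 separate experiments.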

[2] = system: B16; experiment: Inhibition of alpha-MSH-induced melanin production in mouse B16 cells after 72 hrs; format: functional, cell-based; details: B16, 72 h; in short: as §1
[3] = target: T1, Tyrosinase (Mus musculus) (UniProt P11344); experiment: Inhibition of cell free tyrosinase in alpha-MSH-induced mouse B16 cells assessed as effect on Dopa oxidation by spectrophotometry
T1 sequence (whole entry): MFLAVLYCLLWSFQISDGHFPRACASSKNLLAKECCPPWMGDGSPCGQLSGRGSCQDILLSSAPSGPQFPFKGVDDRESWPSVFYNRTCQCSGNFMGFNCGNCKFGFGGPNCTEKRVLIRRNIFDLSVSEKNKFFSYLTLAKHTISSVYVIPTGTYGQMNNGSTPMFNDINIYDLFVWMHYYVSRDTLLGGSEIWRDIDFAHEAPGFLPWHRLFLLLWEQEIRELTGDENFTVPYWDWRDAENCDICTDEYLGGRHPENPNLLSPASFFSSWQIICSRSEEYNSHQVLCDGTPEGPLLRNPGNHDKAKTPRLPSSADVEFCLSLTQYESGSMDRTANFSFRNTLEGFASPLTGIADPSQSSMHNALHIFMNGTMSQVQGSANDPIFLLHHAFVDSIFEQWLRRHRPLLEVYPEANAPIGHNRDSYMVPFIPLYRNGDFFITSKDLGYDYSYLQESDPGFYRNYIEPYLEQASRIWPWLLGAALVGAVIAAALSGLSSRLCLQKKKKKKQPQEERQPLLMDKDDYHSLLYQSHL
In short: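 Cell-free tyrosinase came from B16 cells stimulated with α-MSH (10 nM). Cells were sonicated on ice in 50 mM sodium phosphate pH 6.8 with 1% Triton X-100 and 1 mM PMSF. The supernatant was dialysed and diluted to 80,000 U/mg protein. Dopa (5 mM), sample and enzyme were mixed in 50 mM phosphate pH 6.8. Dopa oxidation velocity was read spectrophotometrically.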

[4] = system: B16; experiment: Toxicity in alpha-MSH-induced mouse B16 cells assessed as effect on cell viability after 48 hrs by MTT assay; format: cell-based; details: b16, 48 h
[5] = system: B16; experiment: Inhibition of tyrosinase protein biosynthesis in alpha-MSH-induced mouse B16 cells after 48 hrs by Western blot; format: functional, cell-based
In short: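 B16 cells were stimulated with α-MSH (10 nM) for 48 h with compound present. They were lysed in Tris/NaCl buffer (0.1% SDS, 1% NP-40, protease inhibitors, pH 7.4). Blots were probed overnight at 4 °C with anti-tyrosinase (1:1000), with GAPDH (1:5000) as internal control, then with HRP-conjugated secondary antibody.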

IC50 [2] [µM] | inhibition [3] | Structure (SMILES) | inhibition at 10 µM [1] [%] | Activity [4] | inhibition [5]
> 10 |  | COc1ccc(CN2CCNC2=O)cc1 | 13 |  | 
2.4 |  | S=C1NCCCN1Cc1ccc(Cl)cc1 | > 100 |  | 
6.1 |  | COc1ccc(CN2CCCNC2=S)cc1 | 60 |  | 
1.3 |  | CCc1ccc(CN2CCCNC2=S)cc1 | > 100 |  | 
> 10 |  | O=C1NCCN1Cc1ccc(Cl)cc1 | 10 |  | 
> 10 |  | Cc1ccc(CN2CCCNC2=O)cc1 | 5 |  | 
5.1 |  | Cc1ccc(CN2CCCNC2=S)cc1 | 80 |  | 
> 10 |  | Cc1ccc(CN2CCNC2=O)cc1 | 14 |  | 
0.8 | inactive | CC(C)(C)c1ccc(CN2CCCNC2=S)cc1 | > 100 | Non-toxic | Active
> 10 |  | COc1ccc(CN2CCNC2=S)cc1 | 31 |  | 
> 10 |  | COc1ccc(CN2CCCNC2=O)cc1 | 20 |  | 
> 10 |  | S=C1NCCN1Cc1ccccc1 | 35 |  | 
4.3 |  | S=C1NCCN1Cc1ccc(Cl)cc1 | 79 |  | 
4.8 |  | Cc1ccc(CN2CCNC2=S)cc1 | 64 |  | 
> 10 |  | S=C1NCCCN1Cc1ccccc1 | 42 |  | 

Further lines, the molecule ahead of its results:

Structure (SMILES) | IC50 [2] [µM] | inhibition [3] | inhibition at 10 µM [1] [%] | Activity [4] | inhibition [5]
O=C1NCCCN1Cc1ccc(Cl)cc1 | > 10 |  | 26 |  | 
O=C1NCCCN1CCCc1ccccc1 | > 10 |  | 10 |  | 
O=C1NCCN1Cc1ccccc1 | > 10 |  | 7 |  | 
O=C1NCCN1CCc1ccccc1 | > 10 |  | 15 |  | 
OC[C@H]1O[C@@H](Oc2ccc(O)cc2)[C@H](O)[C@@H](O)[C@@H]1O [ARBUTIN] |  |  | > 100 |  | 
S=C1NCCN1CCc1ccccc1 | > 10 |  | 40 |  | 
O=C1NCCCN1Cc1ccccc1 | > 10 |  | 0 |  | 
O=C1NCCCN1CCc1ccccc1 | > 10 |  | 10 |  | 
CC(C)(C)c1ccc(CN2CCCNC2=O)cc1 | > 10 |  | 30 |  | 
S=C1NCCN1CCCc1ccccc1 | 4.2 |  | 63 |  | 
O=C1NCCN1CCCc1ccccc1 | > 10 |  | 10 |  | 
S=C1NCCCN1CCCc1ccccc1 | 2.1 |  | > 100 |  | 
S=C1NCCCN1CCc1ccccc1 | 2.9 |  | 93 |  | 
CCc1ccc(CN2CCCNC2=O)cc1 | > 10 |  | 29 |  | 
